Source: PubChem (Sanford-Burnham Center for Chemical Genomics)
hIAP activ = increases human intestinal alkaline phosphatase activity. purified human IAP, CDP-Star luminescence, 30 min; stronger effect = higher value; 1 = vehicle-only enzyme, 0 = enzyme-free background. 330,000 tested, 0.16% active. AID 2524. P09923. activation factor at 10 µM;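 active = activation factor of the enzyme at least 2-fold when tested at 20 µM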
Target sequence (P09923 whole entry, looked up): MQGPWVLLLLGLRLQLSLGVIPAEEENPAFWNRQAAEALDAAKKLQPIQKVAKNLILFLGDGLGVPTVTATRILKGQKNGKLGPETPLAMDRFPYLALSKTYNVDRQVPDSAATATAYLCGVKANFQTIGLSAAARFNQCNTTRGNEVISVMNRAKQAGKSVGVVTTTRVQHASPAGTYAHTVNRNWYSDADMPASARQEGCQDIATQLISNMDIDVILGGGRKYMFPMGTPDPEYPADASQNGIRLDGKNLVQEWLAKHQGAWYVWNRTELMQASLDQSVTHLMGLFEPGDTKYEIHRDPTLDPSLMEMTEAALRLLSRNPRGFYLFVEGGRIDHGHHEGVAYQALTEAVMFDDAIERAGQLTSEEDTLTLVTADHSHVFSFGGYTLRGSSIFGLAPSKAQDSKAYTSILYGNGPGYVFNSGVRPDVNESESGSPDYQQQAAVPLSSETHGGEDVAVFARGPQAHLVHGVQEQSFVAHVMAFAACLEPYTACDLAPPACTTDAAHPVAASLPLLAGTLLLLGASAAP
bIAP inhibitor = intestinal alkaline phosphatase (bovine) inhibition; 190,000 tested, under 10 active; purified bovine IAP, CDP-star luminescence, 30 min; AID 1019; inhibition, % at 20 µM;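 active = over 50% inhibition of intestinal alkaline phosphatase at 20 µM in the single-dose screen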
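Incubation: 30 min reaction at room temperature / Material: purified bovine intestinal alkaline phosphatase (IAP) enzyme / Input: enzyme at 1/65,000,000 dilution / Dosing: 20 µM single dose / Signal: CDP-star luminescence signal / Reagent: CDP-star chemiluminescent phosphatase substrate, 30 µM final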
mIAP activ = mouse IAP activation; muIAP, CDP-Star luminescence, 30 min; stronger effect = higher value; 1 = vehicle-only enzyme signal, 0 = enzyme-free wells; activation factor at 10 µM; 330,000 tested, 0.24% active;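 active = activation factor of at least 2 at 20 µM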
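Assay system: mouse IAP enzyme / Compound: DMSO-dissolved test compounds / Timing: 30 min, room temperature / Measured by: luminescence from enzymatic CDP-Star hydrolysis / Control set: DMSO-only wells, enzyme-free buffer wells as negative control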
bIAP activator = increases bovine intestinal alkaline phosphatase activity | activation factor at 20 µM | 200,000 tested, 0.17% active | purified bovine IAP, CDP-star luminescence, 30 min; stronger effect = higher value; fold of DMSO-control signal, blank-subtracted | AID 1016;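 active = activation factor of 2 or more at 20 µM, a signal rise over negative controls twice the positive control's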
hIAP inh = blocks human intestinal alkaline phosphatase; inhibition, % at 10 µM; AID 2544; P09923; 330,000 tested, 0.12% active; purified IAP, CDP-Star luminescence, 30 min;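 active = inhibition reaching a set limit with compound at 10 µM in the primary screen, cut at about 35% in these data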;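 also: plate controls were DMSO wells with enzyme for no effect and no-enzyme buffer wells for full effect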
mIAP inh = blocks mouse intestinal alkaline phosphatase | AID 2806 | inhibition, % at 10 µM | purified mouse IAP, CDP-Star luminescence, 30 min | 330,000 tested, 0.2% active;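 active = inhibition of at least 40% at 10 µM in the primary screen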;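 also: plate controls were DMSO with enzyme for no effect and no enzyme wells for full effect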
mIAP inh confirm = mouse IAP inhibition confirmation. shares compounds with mIAP inh. purified mouse IAP, CDP-Star luminescence, 30 min. inhibition, % at 10 µM. 11,000 tested, 4.7% active. AID 434971;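 active = inhibition of at least 40% at 10 µM in either of the two replicates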;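 also: plate controls were DMSO wells with enzyme for no effect and buffer wells lacking enzyme for full effect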
Starred values were filed as active, the others as inactive. Hits are enriched below; roughly 0.79% of the tested compounds scored in any of these assays.

Screening CCOC(=O)CNC(=O)c1ccc(Br)s1 returned hIAP activ 0.933, mIAP activ 1.05, hIAP inh 6.7 and mIAP inh -5.4.
CSCC[C@H](NC(=O)c1cccc(S(=O)(=O)N2CCCCCC2)c1)c1nc2ccccc2[nH]1 was read as hIAP activ 1.19, mIAP activ 1.16, hIAP inh -18.9 and mIAP inh -15.9.
For N/C(=N\OS(=O)(=O)c1ccc(Br)cc1)c1ccncc1 the results were hIAP activ 1.15, bIAP inhibitor 9.7, mIAP activ 1.04, bIAP activator 0.9, hIAP inh -14.9 and mIAP inh -4.1.
For COc1ccc(S(=O)(=O)N(C)C[C@H]2Oc3ccc(NC(=O)C4CCCCC4)cc3C(=O)N([C@H](C)CO)C[C@@H]2C)cc1 the results were hIAP activ 0.999, mIAP activ 1.37, hIAP inh 0.1 and mIAP inh -37.1.
N#Cc1cccc(NC(=O)CCNS(=O)(=O)c2ccc3[nH]c(=O)oc3c2)c1 was read as hIAP activ 0.833, mIAP activ 0.251, hIAP inh 16.7, mIAP inh 74.9* and mIAP inh confirm 74.6*.
Screening O=C(NCCCN1CCOCC1)C(=O)N/N=C/c1ccccc1Cl returned hIAP activ 0.863, mIAP activ 0.948, hIAP inh 13.7 and mIAP inh 5.2.
`COC(=O)c1ccc(NC(=O)Nc2ccc(F)cc2F)cc1` gave hIAP activ 1.04, bIAP inhibitor -4.6, mIAP activ 1.8, bIAP activator 1, hIAP inh -3.9 and mIAP inh -79.8.
Cc1ccc(N2C(=O)/C(=C\c3ccco3)SC2=S)cc1 was read as hIAP activ 0.934, bIAP inhibitor 5.7, mIAP activ 0.45, bIAP activator 0.9, hIAP inh 6.6, mIAP inh 55.0* and mIAP inh confirm 64.5*.
`O=C(O)CCCCCNS(=O)(=O)c1ccc2c3c(cccc13)C(=O)N2` gave hIAP activ 0.879, mIAP activ 0.923, hIAP inh 12.1 and mIAP inh 7.7.
Screening OC(c1cccs1)c1nccc2ccccc12 (stereo not drawn) returned hIAP activ 1.41, bIAP inhibitor 14.2, mIAP activ 1.17, bIAP activator 0.9, hIAP inh -41.0 and mIAP inh -16.6.
For Cc1ccc(NC(=O)[C@@H]2CCC(=O)N2C2OC(=O)c3ccccc32)cc1Cl (stereo partly drawn) the results were hIAP activ 0.942, mIAP activ 0.815, hIAP inh 5.8 and mIAP inh 18.5.
Screening CCOC(=O)C1=C(C)N=c2s/c(=C/c3cccc([N+](=O)[O-])c3O)c(=O)n2C1c1ccc(OC)cc1OC (stereo not drawn) returned hIAP activ 1.04, mIAP activ 0.568, hIAP inh -4.5, mIAP inh 43.2* and mIAP inh confirm 44.4*.
O=C1/C(=C\c2ccco2)SC(=S)N1c1ccc(O)cc1 was read as hIAP activ 0.992, bIAP inhibitor 8.1, mIAP activ 0.222, bIAP activator 0.9, hIAP inh 0.8, mIAP inh 77.8* and mIAP inh confirm 77.3*.
`O=c1c2c3c(sc2[nH]c(=S)n1Cc1ccco1)CCC3` gave hIAP activ 0.987, mIAP activ 0.41, hIAP inh 1.3, mIAP inh 59.0* and mIAP inh confirm 63.8*.
For Cc1onc(-c2ccccc2)c1C(=O)NCCc1ccc(S(N)(=O)=O)cc1 the results were hIAP activ 0.975, bIAP inhibitor 6.7, mIAP activ 0.886, bIAP activator 0.9, hIAP inh 2.5 and mIAP inh 11.4.
For CC(=O)NN1C(=O)/C(=C\c2ccccc2)SC1=S the results were hIAP activ 0.933, bIAP inhibitor 3.6, mIAP activ 1.03, bIAP activator 1, hIAP inh 6.7 and mIAP inh -2.9.
For Cc1cc(C)cc(C(=O)N(NC(=O)Nc2ccc(Cl)cc2)C(C)(C)C)c1 the results were hIAP activ 1.3, bIAP inhibitor -3.1, mIAP activ 4.35*, bIAP activator 1, hIAP inh -29.9, mIAP inh -334.6 and mIAP inh confirm -322.5.
O=C(CSc1ncn[nH]1)CSc1ncn[nH]1 was read as hIAP activ 1.35, bIAP inhibitor -32.9, mIAP activ 0.541, bIAP activator 1.3, hIAP inh -35.1, mIAP inh 45.9* and mIAP inh confirm 48.3*.
Screening N#C/C(=C/c1ccco1)C(N)=S returned hIAP activ 1.15, mIAP activ 0.53, hIAP inh -15.4, mIAP inh 47.0* and mIAP inh confirm 56.5*.
For Cc1ccc(S(=O)(=O)N(C)C)cc1NC(=S)NC12CC3CC(CC(C3)C1)C2 the results were bIAP activator 0.3.
`c1ccc(Cn2nnnc2CN2CCN(Cc3ccc4c(c3)OCO4)CC2)cc1` gave hIAP activ 1.02, bIAP inhibitor 1.9, mIAP activ 1.02, bIAP activator 1, hIAP inh -1.9 and mIAP inh -2.0.
`CC(Cc1cccs1)NC(=O)Nc1ccccc1` (stereo not drawn) gave hIAP activ 0.998, bIAP inhibitor 25.7, mIAP activ 1.11, bIAP activator 0.7, hIAP inh 0.2 and mIAP inh -11.3.
`CC(C)C(C(=O)O)N1C(=O)/C(=C/C=C/c2ccco2)SC1=S` (stereo not drawn) gave hIAP activ 1.11, bIAP inhibitor 23.1, mIAP activ 0.341, bIAP activator 0.8, hIAP inh -11.0, mIAP inh 65.9* and mIAP inh confirm 73.6*.
Screening Cc1ccccc1OCc1nc2c3cnn(C)c3ncn2n1 returned hIAP activ 1.13, bIAP inhibitor 27.4, mIAP activ 1.07, bIAP activator 0.7, hIAP inh -13.3 and mIAP inh -6.8.
COc1cc(/C=N/N2C(=O)CSC2=S)ccc1O was read as hIAP activ 1.03, bIAP inhibitor 26.1, mIAP activ 0.475, bIAP activator 0.7, hIAP inh -2.9, mIAP inh 52.5* and mIAP inh confirm 65.0*.
`N#Cc1cccc(NC(=O)CSc2sc3c(O)cc(=O)[nH]c3c2C#N)c1` gave hIAP activ 1.06, mIAP activ 0.839, hIAP inh -5.6 and mIAP inh 16.1.
